pIC50: −log10 of the molar value. The source made the active and inactive calls. No cut-off for these calls is given here.
Key:
NCI-H322M [1] = test: Growth inhibition of human NCI-H322M cells assessed as cell growth at 10 uM after 24 hrs by SRB assay relative to control; assay type: functional; conditions: read-out: Activity
How it was run: (§1)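 NCI DTP one-dose screen: cells plated at density set by doubling rate, incubated overnight, then exposed to compound at 10 μM for 24 hours. Growth percentage from protein density at end versus start of experiment, relative to initial cell number.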

A549 [2] = test: Growth inhibition of human A549 cells assessed as cell growth at 10 uM after 24 hrs by SRB assay relative to control; assay type: functional; conditions: A549, 24 h, read-out: Activity; how it was run: as §1
NCI-H226 = test: Growth inhibition of human NCI-H226 cells after 24 hrs by SRB assay; assay type: functional; conditions: NCI-H226, 24 h
NCI-H1975 [3] = test: Potency index, ratio of compound cisplatin IC50 to compound IC50 for human NCI-H1975 cells using 1% DMSO/water compound formulation; assay type: functional
NCI-H322M [4] = test: Growth inhibition of human NCI-H322M cells after 24 hrs by SRB assay; assay type: functional
NCI-H460 [5] = test: Disruption of mitochondrial membrane potential in human NCI-H460 cells at 40 uM up to 1 hr […] by JC1/DAPI staining based confocal microscopic method; assay type: functional, cell-based
NCI-H460 [6] = test: Antiproliferative activity against human NCI-H460 cells using 1% DMSO/water compound formulation after 72 hrs by MTT assay; assay type: functional, cell-based; conditions: NCI-H460, 72 h
How it was run: (§2)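 MTT anti-proliferation on NSCLC lines. Compounds dissolved in DMSO, diluted with water to 1% DMSO, then into growth medium (max 0.032% DMSO on cells); or dissolved in 10% (w/v) 2-HPβCD in water, then diluted (max 0.008% w/w 2-HPβCD in wells; vehicle controls at 0.008%). IC50 = concentration giving 50% loss of viability versus control cells. Cisplatin dissolved in water with stirring.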

HCC827 = test: Antiproliferative activity against human HCC827 cells using 1% DMSO/water compound formulation after 72 hrs by MTT assay; assay type: functional, cell-based; conditions: HCC827, 72 h; how it was run: as §2
[7] = Solubility of the compound in 10% 2-HPbetaCD/water solution; assay type: physicochemical; conditions: buffer
A549 [8] = test: Growth inhibition of human A549 cells after 24 hrs by SRB assay; assay type: functional; conditions: A549, 24 h
NCI-H23 = test: Growth inhibition of human NCI-H23 cells assessed as cell growth at 10 uM after 24 hrs by SRB assay relative to control; assay type: functional; conditions: NCI-H23, 24 h, read-out: Activity; how it was run: as §1
HOP-92 = test: Growth inhibition of human HOP92 cells assessed as cell growth at 10 uM after 24 hrs by SRB assay relative to control; assay type: functional; conditions: HOP-92, 24 h, read-out: Activity; how it was run: as §1
NCI-H460 [9] = test: Induction of apoptosis in human NCI-H460 cells assessed as blebbing at 40 uM after 14 hrs using 10% 2HPbetaCD/water compound formulation by Annexin V-FITC/propidium iodide staining based fluorescence microscopic method; assay type: functional, cell-based
How it was run: (§3)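 Annexin V-FITC/propidium iodide staining of H460 cells in 6-well plates. Compound given in 10% (w/v) 2-HPβCD aqueous solution. Imaged at 12, 14, 17 and 20 h with 20× objective as merged transmitted, green and red channels. Controls: 2-HPβCD and cisplatin, 20 h.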

Mus musculus [10] = test: Acute toxicity in C57BL/6 mouse assessed as weight loss at 20 mg/kg, ip administered as 20% 2HPbetaCD formulation on day 1 followed by redosing with 15 mg/kg, ip on day 14 relative to control; assay type: organism-based; conditions: in vivo
How it was run: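 C57BL/6 mice given IP 100 μL of 20 mg/kg (based on 20 g mean mass) in 20% w/v 2-HPβCD on day 0, then 15 mg/kg on day 14. Vehicle mice received 2-HPβCD on days 0, 7, 14, 21, 25 and 29. Body weight, behaviour and survival monitored.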

NCI-H460 [11] = test: Growth inhibition of human NCI-H460 cells after 24 hrs by SRB assay; assay type: functional; conditions: NCI-H460, 24 h
Bos taurus [12] = species: Bos taurus; test: Binding affinity to calf thymus DNA assessed as increase in viscosity at 10 to 70 uM using 10% 2HPbetaCD/water compound formulation by Ostwald viscometric method
NCI-H460 [13] = test: Induction of apoptosis in human NCI-H460 cells at 40 uM up to 12 hrs using 10% 2HPbetaCD/water compound formulation by Annexin V-FITC/propidium iodide staining based fluorescence microscopic method; assay type: functional, cell-based; how it was run: as §3
NCI-H460 [14] = test: Disruption of mitochondrial membrane potential in human NCI-H460 cells at 20 uM up to 30 mins using […] by JC1/DAPI staining based confocal microscopic method; assay type: functional, cell-based
Bos taurus [15] = species: Bos taurus; test: Binding affinity to calf thymus DNA assessed as increase in viscosity at 10 to 70 uM using 1% DMSO/water compound formulation by Ostwald viscometric method
NCI-H1975 [16] = test: Antiproliferative activity against human NCI-H1975 cells using 1% DMSO/water compound formulation after 72 hrs by MTT assay; assay type: functional, cell-based; conditions: NCI-H1975, 72 h; how it was run: as §2
Bos taurus [17] = species: Bos taurus; test: Inhibition of ethidium bromide binding to calf thymus DNA assessed as at 13.3 uM using 1% DMSO/water compound formulation by spectrofluorometric method
A549 [18] = test: Antiproliferative activity against human A549 cells using 1% DMSO/water compound formulation after 72 hrs by MTT assay; assay type: functional, cell-based; conditions: A549, 72 h; how it was run: as §2
NCI-H460 [19] = test: Induction of apoptosis in human NCI-H460 cells assessed as blebbing at 40 uM up to 6 hrs using 1% DMSO/water compound formulation by Annexin V-FITC/propidium iodide staining based fluorescence microscopic method; assay type: functional, cell-based
NCI-H1975 [20] = test: Antiproliferative activity against human NCI-H1975 cells using 10% 2-HPbetaCD compound formulation after 72 hrs by MTT assay; assay type: functional, cell-based; conditions: NCI-H1975, 72 h; how it was run: as §2
NCI-H522 [21] = test: Growth inhibition of human NCI-H522 cells after 24 hrs by SRB assay; assay type: functional; conditions: NCI-H522, 24 h
EKVX = test: Growth inhibition of human EKVX cells after 24 hrs by SRB assay; assay type: functional
[22] = Aqueous solubility of the compound in water; assay type: physicochemical; conditions: buffer
Mus musculus [23] = test: Acute toxicity in C57BL/6 mouse assessed as weight loss at 20 mg/kg, ip administered as 20% 2HPbetaCD formulation; assay type: organism-based; conditions: in vivo
How it was run: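 Female/male not stated; C57BL/6 mice received 20 mg/kg IP on day zero in 100 μL of 20% (w/v) 2-HPβCD, then a second 15 mg/kg IP dose on day fourteen. Vehicle controls got 100 μL of 20% 2-HPβCD IP on days 0, 7, 14, 21, 25 and 29. Body weight and behaviour were monitored throughout, with survival plotted Kaplan-Meier.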

NCI-H522 [24] = test: Growth inhibition of human NCI-H522 cells assessed as cell growth at 10 uM after 24 hrs by SRB assay relative to control; assay type: functional; conditions: NCI-H522, 24 h, read-out: Activity; how it was run: as §1
[25] = read-out: LC50 (the source's name)

With CCc1n(Cc2ccc3ccccc3c2)cc[n+]1Cc1ccc2ccccc2c1.[Br-] the growth at 10 µM (NCI-H322M [1]) was 44.3%, the growth at 10 µM (A549 [2]) was 28.5% and the GI50 (NCI-H226) was 1080 nM. The LC50 (NCI-H226) was 3820 nM, the TGI (NCI-H226) was 3820 nM and the “Ratio IC50” value (NCI-H1975 [3]) was 15. For the same compound, the GI50 (NCI-H322M [4]) was 2120 nM, the LC50 (lethal concentration 50%) (NCI-H322M [4]) was 6710 nM and the TGI (NCI-H322M [4]) was 6710 nM. The Activity (NCI-H460 [5]) was “Active”, the pIC50 (NCI-H460 [6]) was 6.04 and the pIC50 (HCC827) was 5.94. It also gave a solubility [7] greater than 4400 µg/mL, a GI50 (A549 [8]) of 2590 nM and a TGI (A549 [8]) of 13900 nM. The CC50 (A549 [8]; [25]) was 57900 nM, the growth at 10 µM (NCI-H23) was -14.6% and the growth at 10 µM (HOP-92) was -31.4%. The Activity (NCI-H460 [9]) was “Active”, the Activity (Mus musculus [10]) was 6% and the GI50 (NCI-H460 [11]) was 724 nM. For the same compound, the TGI (NCI-H460 [11]) was 2150 nM, the CC50 (NCI-H460 [11]; [25]) was 2150 nM and the Activity (Bos taurus [12]) was “inactive”. The Activity (NCI-H460 [13]) was “inactive”, the Activity (NCI-H460 [14]) was “Active” and the Activity (Bos taurus [15]) was “inactive”. For the same compound, the pIC50 (NCI-H1975 [16]) was 6.18, the inhibition (Bos taurus [17]) was “inactive” and the pIC50 (A549 [18]) was 5.58. The Activity (NCI-H460 [19]) was “Active”, the pIC50 (NCI-H1975 [20]) was 6.25 and the GI50 (NCI-H522 [21]) was 303 nM. For the same compound, the TGI (NCI-H522 [21]) was 1440 nM, the CC50 (NCI-H522 [21]; [25]) was 1440 nM and the GI50 (EKVX) was 766 nM. It also gave an LC50 (EKVX) of 35800 nM, a TGI (EKVX) of 5550 nM and a solubility [22] of less than 500 µg/mL. The Activity (Mus musculus [23]) was “Toxic” and the growth at 10 µM (NCI-H522 [24]) was -25.4%.
